An excerpt weighted towards active compounds, which were near 1.9% of everything screened.
FAS TE block: inhibitors of human fatty acid synthase thioesterase domain | 0.67% of 360,000 active | P49327 | inhibition, % at 15 µM | recombinant FAS-TE, OMFH fluorogenic substrate, fluorescence endpoint;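 active means compounds whose normalised, plate-corrected inhibition of enzyme fluorescence in the single-dose primary screen is 50% or more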;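 further: 0% = DMSO with enzyme and 100% = substrate without enzyme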
SENP1 inh: inhibitors of human SENP1 SUMO protease catalytic domain; Q9P0U3; recombinant SENP1 catalytic domain, CyPet-SUMO1-YPet FRET cleavage; inhibition, % at 10 µM; 0.21% of 360,000 active; AID 624204;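 active means inhibition at least 30% at 10 µM, raw YFP signal under a set limit, fluorescence ratio 0.5 to 1.5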;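 further: 0% = enzyme with DMSO and 100% = no enzyme wells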
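system = hSENP1 catalytic domain, recombinant | reagent = SFCypet-SUMO1-SFYpet substrate at 25 nM | doses = one dose per compound, 10 µM, 0.5% DMSO | incubation = enzyme reaction for 50 min at room temperature, dark | measured by = FRET, CFP and YFP emission | controls = no-enzyme low, enzyme-DMSO high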
ADAM10 inh: inhibits human ADAM10. recombinant ADAM10, EDANS/DABCYL FRET peptide cleavage, 3 h. inhibition, % at 7 µM. 0.62% of 370,000 active. AID 720582;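 active means inhibition above a per-campaign cutoff equal to the mean of compounds falling between control-based bounds plus 3 SD, cut at about 20% in these data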;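 further: 0% = DMSO wells while the 100% control is not disclosed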
ADAM17 inh: inhibits human ADAM17; P78536; recombinant ADAM17, EDANS/DABCYL FRET peptide cleavage; inhibition, % at 6.95 µM; 0.83% of 370,000 active; AID 720648;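 active means inhibition above the mean of compounds lying between control limits plus 3 SD, set per campaign, cut at about 8.5% in these data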;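 further: 0% = DMSO-only wells as the low control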
Target sequence (P78536 215-824 limits assumed): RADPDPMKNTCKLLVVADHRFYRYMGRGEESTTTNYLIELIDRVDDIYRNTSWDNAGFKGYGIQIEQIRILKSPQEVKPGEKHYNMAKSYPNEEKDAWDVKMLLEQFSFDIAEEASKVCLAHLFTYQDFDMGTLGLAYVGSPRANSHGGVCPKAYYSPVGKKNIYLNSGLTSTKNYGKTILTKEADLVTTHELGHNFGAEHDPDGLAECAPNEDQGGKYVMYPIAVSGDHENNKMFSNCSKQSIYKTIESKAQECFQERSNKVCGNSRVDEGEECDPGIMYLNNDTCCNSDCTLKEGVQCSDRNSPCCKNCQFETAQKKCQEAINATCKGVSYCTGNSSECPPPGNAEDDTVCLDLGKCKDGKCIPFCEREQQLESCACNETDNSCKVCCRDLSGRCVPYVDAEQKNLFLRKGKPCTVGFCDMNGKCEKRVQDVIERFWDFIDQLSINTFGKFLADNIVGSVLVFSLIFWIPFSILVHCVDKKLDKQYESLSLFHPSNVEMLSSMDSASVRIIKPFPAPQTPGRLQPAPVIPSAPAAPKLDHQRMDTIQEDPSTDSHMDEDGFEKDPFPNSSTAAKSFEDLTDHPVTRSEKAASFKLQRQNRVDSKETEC
ADAM10 confirm: confirmation of inhibitors of human ADAM10. shares compounds with ADAM10 inh. ADAM10 QFRET peptide cleavage, EDANS fluorescence. inhibition, % at 6.95 µM. 1% of 2,100 active;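 active means inhibition above about 20% chosen separately for each screening run, limit read from the data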;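 further: 0% = DMSO wells and 100% = marimastat wells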
ADAM17 ctr: counter-screen for ADAM10 exosite inhibitors: inhibitors of human ADAM17. shares compounds with ADAM10 inh. ADAM17 QFRET peptide cleavage, EDANS fluorescence. inhibition, % at 6.95 µM. 0.5% of 2,100 active;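 active means mean triplicate inhibition above the solvent-only control wells' mean plus 3 SD, cut at about 12% in these data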;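 further: 0% = DMSO wells and 100% = marimastat wells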
Active calls of the source: *; nt = no result shown.

SMILES	FAS TE block	SENP1 inh	ADAM10 inh	ADAM17 inh	ADAM10 confirm	ADAM17 ctr
COC(=O)N1CCCCC1c1cc(C(=O)NCc2ccc(Cl)c(Cl)c2)no1 (configuration not stated)	20	0	-5	-2	nt	nt
O=C(NNC(=S)Nc1cccc(Cl)c1)c1ccccc1OC(F)F	-4	0	8	4	nt	nt
Cc1ccc(N2C(=O)C3CCCN3C2=S)c(C)c1 (configuration not stated)	-7	1	1	-2	nt	nt
C=C(C)COc1ccc(-c2[nH]ncc2Oc2cccc(OC)c2)c(O)c1	-203	2	27*	8	15	5
Cc1cccc(C(=O)NC(=S)N2CCN(C(=S)NC(=O)c3cccc(C)c3)CC2)c1	-6	-2	24*	3	1	0
Cc1ccc(NC(=O)c2nc[nH]c2C(=O)N[C@@H](C)c2ccccc2)cc1	43	0	24*	6	5	2
CCCC(=Nc1ccccc1)C1=C(O)C(C(=O)OC)C(C)(C)CC1=O (configuration not stated)	-3	6	-17	-1	nt	nt
CCn1c(SCC(=O)Nc2ccccc2-c2ccccc2)nnc1-c1ccc(Cl)cc1	nt	nt	0	0	nt	nt
S=C(Nc1ccc(Oc2ccccc2)cc1)N1CCN(c2ccccn2)CC1	22	0	22*	5	2	-1
Cc1ccc(CSc2nnc(CNc3ccc(F)cc3)o2)cc1	20	1	26*	5	2	1
O=C(CSC1CS(=O)(=O)c2cc([N+](=O)[O-])ccc21)NNC(=O)c1ccccc1 (configuration not stated)	8	2	24*	6	-1	-1
Cc1cccn2c(=O)c3cc(C#N)c(=NC(=O)c4cccs4)n(CC(C)C)c3nc12	16	-33	-346	-143	nt	nt
COc1cc(C2c3c(-c4cc(Cl)c(C)cc4O)n[nH]c3C(=O)N2Cc2cccnc2)ccc1O (configuration not stated)	-122	1	21*	5	1	-1
COC(=O)c1cc(NC(=O)CN(c2ccc(OC)cc2)S(=O)(=O)c2ccc(F)cc2)ccc1Cl	28	2	22*	9	10	2
Cc1ccc(Cn2nnc3c(=O)[nH]c(C4CCN(S(=O)(=O)c5ccc(F)cc5)CC4)nc32)cc1	20	-1	21*	6	1	1
CCCCNC(=S)N(C)/N=C/c1ccc(F)cc1	31	3	4	4	nt	nt
O=C(CCC(=O)Nc1ccccc1Cl)NNC(=S)Nc1ccccc1C(F)(F)F	-5	3	28*	6	6	3
COc1ccc(Cn2nnnc2C(c2cccs2)N2CCN(c3ccccc3)CC2)cc1 (configuration not stated)	30	0	0	0	nt	nt
CC(C)N(C(C)C)S(=O)(=O)c1ccc(N2CCc3ccccc3C2)nc1	46	-10	-10	-2	nt	nt
CCOC(=O)c1ccc(N2C(=O)c3n[nH]c(-c4ccco4)c3C2c2cccc([N+](=O)[O-])c2)cc1 (configuration not stated)	48	1	33*	7	6	2
COc1cc(/C=N/NC(=O)Cc2csc(C)n2)ccc1OCC(C)C	1	-1	7	2	nt	nt
Oc1ccc(C[C@H]2CNC(=S)N2C[C@H]2CCCN2C[C@H](Cc2ccccc2)N2C[C@H](Cc3ccc(O)cc3)N(CCc3ccccc3)C2=S)cc1	-81	1	28*	7	12	4
CN(c1ccccc1)S(=O)(=O)c1nnc(NC(=O)c2ccco2)s1	-4	-10	48*	1	4	1
CCOc1cccc(NC(=O)C2CC(=O)N(C)C(=Nc3cccc(F)c3)S2)c1 (configuration not stated)	25	2	21*	6	4	1
COC(=O)[C@@]12C[C@@H](CC(=O)NCc3cccc4ccccc34)C(=O)N(Cc3cccc4ccccc34)C1=CCC(C)(C)C2	nt	0	-18	-6	nt	nt
SMILES	FAS TE block	SENP1 inh	ADAM10 inh	ADAM17 inh	ADAM10 confirm	ADAM17 ctr
NNc1nc(-c2ccccc2)nc(-c2ccccc2)c1Br	-2	0	21*	7	3	1
C[C@@H]1C=CCCO[C@]12C(=O)Nc1ccccc12	nt	nt	-34	-11	nt	nt
O=C(c1ccncc1)N1CC[C@H]2[C@H](CCCN2Cc2ccccc2)C1	nt	nt	0	0	nt	nt
NC(=O)c1ccc(NC(=O)c2ccc(COc3ccccc3Br)cc2)cc1	-1	1	-5	1	nt	nt
C#CCCCN([C@H](C(=O)OC)C(C)C)S(=O)(=O)c1ccc(F)cc1Br	nt	nt	9	5	nt	nt
O=C(CN1CCN(S(=O)(=O)c2ccc(Br)cc2)CC1)Nc1ccc2c(c1)OCO2	2	2	21*	1	0	0
COc1ccc(NS(=O)(=O)c2ccc(-c3ccccn3)s2)cc1	12	1	22*	5	0	0
COC(=O)c1ccc(S(=O)(=O)N2CCC(NC(=O)CCc3ccccc3)CC2)cc1	nt	nt	-4	0	nt	nt
O=S(=O)(c1ccc(CN2CCOCCOCCN(Cc3ccc(S(=O)(=O)C(F)(F)F)cc3)CCOCC2)cc1)C(F)(F)F	nt	nt	5	1	nt	nt
O=C(NCc1ccc(F)cc1)c1cnc(-c2ccccn2)nc1C(F)(F)F	2	2	66*	-5	2	0
CCN(CC)S(=O)(=O)c1cccc(NC(=O)COc2ccc(F)cc2Br)c1	34	-1	21*	2	-1	1
COC(=O)[C@]12C[C@H](CC(=O)N3CCC(c4ccccc4)CC3)C(=O)N(CCc3ccc(OC)c(OC)c3)C1=C[C@H](C(C)C)O[C@@H]2C1CC1	nt	nt	8	2	nt	nt
CCc1ccc(/C=C/C(=O)NC2=NCCS2)cc1	nt	nt	9	-1	nt	nt
CC(C)(C)c1ccc(-c2nnc(SCc3ccccc3)n2Cc2ccco2)cc1	nt	nt	15	7	nt	nt
Cc1ccc(S(=O)(=O)NCC2CN(S(=O)(=O)c3ccc(C)cc3)c3ccccc3C(=O)N2c2ccc(F)cc2)cc1 (configuration not stated)	nt	nt	23*	5	2	1
C/C(=N\NC(=O)CSc1nnc(-c2ccccc2)n1-c1ccc(C)cc1)c1ccc(-c2ccccc2)cc1	nt	nt	-4	1	nt	nt
COc1ccc(-c2nnc(SC(C(=O)c3c[nH]c4ccccc34)c3ccccc3)n2N)cc1OC (configuration not stated)	5	-31	22*	8	5	1
CCO[C@@H]1OC(C(=O)NCc2nc3ccccc3[nH]2)=C[C@H](c2csc3ccccc23)[C@H]1CCCO	5	2	20*	3	4	2
COc1ccc(C(C)(O)c2nc(-c3cccc(F)c3)cs2)cc1 (configuration not stated)	19	1	22*	5	3	0

Assay outcomes deposited in PubChem BioAssay by several laboratories.
